Laboratory results taken from publication PMC3103858 (Chemistry & biology, 2011).

Key:
U2OS cells = experiment: BRDU incorporation cell cycle assay; type: cell-based, human
How it was run: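 U2OS cells in DMEM with 10% FBS were seeded at 1×10^5/ml. After 12 h, they got test compound (50 μM) with or without doxorubicin (5 μM); DMSO and untreated cells were controls. BrdU was added for the 24 h treatment. Cells were fixed, probed with anti-BrdU antibody, then peroxidase. Colour was developed with TMB, stopped, and read as OD at 450 nm.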

[1] = tested on: p53-dependent p21 luciferase activity; experiment: p21 luciferase assay of doxorubicin-induced p53 activation in U2OS cells; type: cell-based, human
p53 target genes = experiment: RT-PCR array analysis of p53 target genes in U2OS cells; type: cell-based, human
p53 [2] = experiment: western blot analysis of doxorubicin-treated U2OS cells; type: cell-based, human
How it was run: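 U2OS cells were grown in DMEM with 10% FBS and antibiotics, then exposed 24 h to doxorubicin ± test compound (50 or 100 μM). Lysates were sonicated and cleared at 14,000 rpm for 30 min at 4°C. 30–50 μg protein was run on SDS-PAGE and moved to nitrocellulose, blocked in 5% milk/PBS, probed with primary then HRP secondary (60 min, RT), and developed by ECL.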

CBP/p300 = type: biochemical; conditions: histone H3 peptide substrate; data not shown
p53 binding to CBP = p53 binding to CBP (Homo sapiens, UniProt Q92793); experiment: HA-CBP and Flag-p53 pull-down assay in HEK 293T cells; type: cell-based; conditions: HA-CBP and Flag-p53 over-expressed in 293T cells, doxorubicin treatment
Chain of p53 binding to CBP (Q92793 whole entry): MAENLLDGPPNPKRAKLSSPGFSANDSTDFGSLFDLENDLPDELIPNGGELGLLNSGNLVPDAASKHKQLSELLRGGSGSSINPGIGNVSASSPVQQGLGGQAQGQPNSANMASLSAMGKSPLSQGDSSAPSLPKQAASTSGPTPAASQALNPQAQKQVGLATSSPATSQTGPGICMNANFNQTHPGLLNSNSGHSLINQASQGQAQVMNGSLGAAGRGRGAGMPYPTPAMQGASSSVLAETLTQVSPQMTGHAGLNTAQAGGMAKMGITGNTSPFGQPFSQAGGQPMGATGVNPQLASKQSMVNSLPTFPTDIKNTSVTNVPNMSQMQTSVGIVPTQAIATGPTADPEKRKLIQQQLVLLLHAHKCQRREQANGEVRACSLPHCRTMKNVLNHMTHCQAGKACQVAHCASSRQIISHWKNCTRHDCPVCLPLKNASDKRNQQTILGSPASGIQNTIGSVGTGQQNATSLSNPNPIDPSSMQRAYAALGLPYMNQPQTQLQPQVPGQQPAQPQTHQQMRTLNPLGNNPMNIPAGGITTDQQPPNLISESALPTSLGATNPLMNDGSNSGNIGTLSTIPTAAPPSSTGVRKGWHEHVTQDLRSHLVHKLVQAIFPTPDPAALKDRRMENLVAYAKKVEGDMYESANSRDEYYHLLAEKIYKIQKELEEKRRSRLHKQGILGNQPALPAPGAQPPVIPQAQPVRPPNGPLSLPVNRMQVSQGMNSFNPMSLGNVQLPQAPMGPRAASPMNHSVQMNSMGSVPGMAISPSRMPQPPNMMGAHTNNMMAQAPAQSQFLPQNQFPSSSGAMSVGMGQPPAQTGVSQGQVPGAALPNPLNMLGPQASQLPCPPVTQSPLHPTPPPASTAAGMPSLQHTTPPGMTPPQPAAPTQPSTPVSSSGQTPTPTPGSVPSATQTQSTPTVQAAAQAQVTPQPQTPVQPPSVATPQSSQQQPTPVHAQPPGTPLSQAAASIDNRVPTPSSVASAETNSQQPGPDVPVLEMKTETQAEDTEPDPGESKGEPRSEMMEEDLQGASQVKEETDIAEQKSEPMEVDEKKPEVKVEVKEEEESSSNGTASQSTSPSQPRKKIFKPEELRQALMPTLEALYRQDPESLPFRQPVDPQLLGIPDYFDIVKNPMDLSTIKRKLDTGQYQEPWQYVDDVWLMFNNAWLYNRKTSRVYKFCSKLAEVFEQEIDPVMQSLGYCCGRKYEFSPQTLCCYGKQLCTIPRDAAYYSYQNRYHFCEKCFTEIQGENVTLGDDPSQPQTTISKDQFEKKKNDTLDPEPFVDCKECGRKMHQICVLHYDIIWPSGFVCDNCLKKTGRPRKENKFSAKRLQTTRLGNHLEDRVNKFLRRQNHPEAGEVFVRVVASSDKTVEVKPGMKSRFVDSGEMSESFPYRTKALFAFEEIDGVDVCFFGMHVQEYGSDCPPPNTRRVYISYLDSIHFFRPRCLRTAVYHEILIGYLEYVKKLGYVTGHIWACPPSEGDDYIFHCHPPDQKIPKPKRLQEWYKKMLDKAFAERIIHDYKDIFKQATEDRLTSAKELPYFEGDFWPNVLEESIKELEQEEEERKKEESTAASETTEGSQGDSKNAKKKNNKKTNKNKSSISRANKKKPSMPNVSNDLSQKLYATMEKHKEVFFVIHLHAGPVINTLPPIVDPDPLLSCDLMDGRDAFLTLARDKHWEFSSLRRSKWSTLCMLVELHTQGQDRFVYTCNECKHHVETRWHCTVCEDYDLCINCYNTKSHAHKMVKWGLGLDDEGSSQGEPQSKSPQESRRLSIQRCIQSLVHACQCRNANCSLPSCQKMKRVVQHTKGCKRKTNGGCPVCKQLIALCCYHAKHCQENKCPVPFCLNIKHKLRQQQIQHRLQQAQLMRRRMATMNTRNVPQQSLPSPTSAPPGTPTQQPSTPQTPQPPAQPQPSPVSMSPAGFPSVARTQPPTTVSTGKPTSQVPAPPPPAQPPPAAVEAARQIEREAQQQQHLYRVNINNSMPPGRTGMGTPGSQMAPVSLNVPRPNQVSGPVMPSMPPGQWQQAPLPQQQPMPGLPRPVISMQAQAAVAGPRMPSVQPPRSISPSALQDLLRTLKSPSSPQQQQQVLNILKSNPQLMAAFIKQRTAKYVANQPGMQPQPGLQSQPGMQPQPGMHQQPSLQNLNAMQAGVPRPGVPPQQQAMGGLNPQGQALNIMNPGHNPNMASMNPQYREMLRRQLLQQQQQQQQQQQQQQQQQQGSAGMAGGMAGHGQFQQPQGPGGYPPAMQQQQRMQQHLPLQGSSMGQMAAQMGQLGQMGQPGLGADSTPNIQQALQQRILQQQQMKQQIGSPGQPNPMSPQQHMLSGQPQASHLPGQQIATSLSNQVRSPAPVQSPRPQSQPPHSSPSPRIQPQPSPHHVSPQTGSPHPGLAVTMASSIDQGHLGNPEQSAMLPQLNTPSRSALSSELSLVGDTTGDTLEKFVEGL
How it was run: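 HEK 293T cells were co-transfected with HA-CBP and Flag-p53 (Fugene 6), then treated with test compound at several concentrations, with or without doxorubicin. CBP was immunoprecipitated on HA-agarose beads. Co-precipitated p53 was detected by western blot with anti-Flag antibody.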

p53 [3] = experiment: immunoblot of doxorubicin-treated cardiomyocytes; type: cell-based; conditions: primary neonatal rat cardiomyocytes
How it was run: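 Neonatal rat ventricular myocytes (1–2-day-old Sprague-Dawley pups) were isolated by trypsin then collagenase digestion and enriched by two preplating rounds. They were cultured in DMEM/F12 with 10% horse serum and 5% FCS, then after 48 h in DMEM/F12 with 1% ITS and 0.1% BSA. Cells were exposed to doxorubicin with or without test compound and immunoblotted for activated p53 and H2AX Ser139 phosphorylation.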

[4] = tested on: primary neonatal rat cardiomyocytes; experiment: TUNEL apoptosis assay in cardiomyocytes; type: cell-based
How it was run: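 Ventricular myocytes came from 1–2-day-old Sprague-Dawley rats: trypsin overnight at 4°C, collagenase 45 min at 37°C, two preplating rounds. Cells were grown in DMEM/F12 with 10% horse serum and 5% FCS, switched after 48 h to DMEM/F12 with 1% ITS and 0.1% BSA. Doxorubicin was given 24 h ± test compound. Cells on coverslips were fixed in 4% PFA/PBS, permeabilised with 0.5% Tween 20 for 10 min, and TUNEL-labelled with FITC-nucleotide. Triplicates on three days.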

[5] = U2OS cells, 50 or 100 μM, 24 hours
[6] = nuclear extracts from U2OS cells

SMILES: COc1cccc2c1C(=O)c1c(O)c3c(c(O)c1C2=O)C[C@@](O)(C(=O)CO)C[C@@H]3O[C@H]1C[C@H](N)[C@H](O)[C@H](C)O1 [doxorubicin, reference compound]
- decrease of BRDU incorporation (U2OS cells; doxorubicin treatment of U2OS cells): 45%

SMILES: Cc1cc(N=Nc2cc(S(=O)(=O)O)c(C)cc2C)c(N)cc1O [Ischemin / MS120, 5-(2-amino-4-hydroxy-5-methyl-phenylazo)-2,4-dimethyl-benzenesulfonic acid]
- IC50 ([1]; Homo sapiens, U2OS, read-out: IC50 inhibition of p53-induced p21 activation): 5 µM
- suppression of p21 expression ([1]; U2OS cells, doxorubicin, 50 μM): nearly completely suppresses
- doxorubicin-induced expression of p53 target genes (CCNE2, CCNG2, CDC2, CDC25A, CDKN1A, CDKN2A, GADD45A, E2F1, E2F3, PCNA, SESN1, SESN2) (p53 target genes): differentially reduce
- expression of p53 target genes p21, PUMA and 14-3-3s induced by doxorubicin (p53 [2]; [5]): significantly decreased
- levels of p53 protein, p53S15p and p53K382ac induced by doxorubicin (p53 [2]; [5]): marked reduction
- level or functional phosphorylation state of ATM and CHK1 (p53 [2]; U2OS cells, doxorubicin): did not affect
- H3 acetylation at Lys9 (p53 [2]; [6]): decrease
- histone H3 phosphorylation at Ser10 (p53 [2]; [6]): increase
- prevention of doxorubicin-induced cell cycle arrest (BRDU incorporation) (U2OS cells; 50 μM compound, doxorubicin 5 μM, U2OS cells, 24 hours): almost completely prevented
- toxicity to the cells (U2OS cells; U2OS cells, 50 μM): not toxic
- direct inhibition of lysine acetyltransferase activity (CBP/p300): ruled out
- inhibition of p53 binding to CBP (p53 binding to CBP): inhibiting in a dose-dependent manner
- doxorubicin induced p53 activation (p53 [3]): able to inhibit
- H2AX phosphorylation at Ser139 (p53 [3]; doxorubicin): did not alter
- toxicity of its own [4]: no toxicity of its own
- inhibition of doxorubicin-induced apoptosis ([4]; doxorubicin 24 hours): effectively inhibit
